Bioassay records: PubChem, several laboratories
MPTP block – permeability transition pore inhibition; isolated mouse mitochondria, Ca2+ swelling absorbance, 30 min; AID 602449; 1.4% of 360,000 active; inhibition, % at 10 µM;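 active = inhibition of 50% or more, scaled per plate between neutral and stimulator controls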;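 also: 0% = DMSO wells given calcium and 100% = 1 mM EGTA wells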
MC4R ag barr – activates human MC4R beta-arrestin recruitment | activation, % at 8.9 µM | U2OS MC4R beta-arrestin complementation, luminescence; percent of melanotan II response, DMSO zero | 0.98% of 360,000 active | P32245;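 active = activation above a per-plate cutoff, the mean activation of sample wells on that plate plus 3 SD, cut at about 8% in these data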
Target sequence (P32245 whole entry, looked up): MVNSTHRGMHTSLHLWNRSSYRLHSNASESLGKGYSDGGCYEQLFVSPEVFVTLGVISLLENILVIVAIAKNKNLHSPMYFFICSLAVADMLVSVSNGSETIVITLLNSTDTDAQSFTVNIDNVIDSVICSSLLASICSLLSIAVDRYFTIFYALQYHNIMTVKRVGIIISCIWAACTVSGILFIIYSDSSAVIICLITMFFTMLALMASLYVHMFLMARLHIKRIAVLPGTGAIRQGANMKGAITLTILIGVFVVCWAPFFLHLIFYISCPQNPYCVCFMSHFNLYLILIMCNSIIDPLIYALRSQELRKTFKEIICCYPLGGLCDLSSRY
ATG4B inh – inhibitors of human ATG4B cysteine protease; Q9Y4P1; ATG4B cleavage of LC3-PLA2, NBD-HPC fluorescence, 1 h; inhibition, % at 8.33 µM; 0.51% of 340,000 active; in the data active = inhibition above about 40%
Target sequence (Q9Y4P1 whole entry, looked up): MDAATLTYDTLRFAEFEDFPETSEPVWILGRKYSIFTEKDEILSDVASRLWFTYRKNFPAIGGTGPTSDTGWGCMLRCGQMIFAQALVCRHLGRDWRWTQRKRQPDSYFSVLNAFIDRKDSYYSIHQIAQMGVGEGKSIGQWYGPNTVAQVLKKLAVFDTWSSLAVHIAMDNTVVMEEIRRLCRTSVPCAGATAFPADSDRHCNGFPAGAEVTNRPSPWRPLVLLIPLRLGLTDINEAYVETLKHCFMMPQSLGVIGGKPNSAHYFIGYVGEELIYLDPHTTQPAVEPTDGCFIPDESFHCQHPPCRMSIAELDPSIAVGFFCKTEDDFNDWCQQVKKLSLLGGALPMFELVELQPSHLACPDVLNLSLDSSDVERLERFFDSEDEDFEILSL
MC4R antag cAMP – antagonists of human melanocortin 4 receptor (MC4R); P32245; inhibition, % at 6.5 µM; MC4R-expressing cells, MTII-stimulated cAMP, LANCE TR-FRET; 0.48% of 360,000 active;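 active = inhibition above its plate's cutoff, the mean of tested wells on that plate plus 3 SD, cut at about 29% in these data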;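 also: 0% = Melanotan II alone and 100% = Melanotan II plus saturating MCL0020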
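Material: U2OS-MC4R stable cell line | Reagent: Melanotan II challenge after compound preincubation | Doses: One concentration, 6.5 µM nominal | Incubation: 30-min compound preincubation, 1-h Melanotan II challenge, 1-h detection, room temperature | Signal: TR-FRET cAMP assay | Replicates: One well per compound, no replicates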
SMARCA2 activ – activators of SMARCA2 function; MG213 cells, MMTV-luciferase reporter, dexamethasone, overnight; activation, % at 9.1 µM; AID 652017; 1% of 370,000 active; in the data active = activation above about 7.8%;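 also: 0% = vehicle wells and 100% = reference activator wells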
MC4R barr ag – human MC4R beta-arrestin agonism confirmation; shares compounds with MC4R ag barr; U2OS MC4R beta-arrestin recruitment, luminescence; scaled DMSO 0%, Melanotan II 100%; activation, % at 8.9 µM; 31% of 2,400 active; AID 602192;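 active = mean activation across replicates above the hit cutoff set in the earlier primary screen, cut at about 8% in these data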
MOR-DOR barr ag – OPRM1-OPRD1 heterodimer agonism counter-screen. AID 602194. 5.8% of 2,400 active. U2OS PathHunter beta-arrestin, beta-gal luminescence; percent of deltorphin B response, DMSO zero. activation, % at 9.2 µM. shares compounds with MC4R ag barr;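 active = mean activation across replicates exceeds the hit threshold derived in the earlier primary screen, cut at about 18% in these data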;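 also: 100% = deltorphin B at 0.9 µM final and 0% = DMSO alone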
Starred values were filed as active, the others as inactive; x = not tested or not shown. Sampled rows, rich in hits. Any-hit rate of the full collection: about 4.1%.

SMILES | MPTP block | MC4R ag barr | ATG4B inh | MC4R antag cAMP | SMARCA2 activ | MC4R barr ag | MOR-DOR barr ag
CCOC(=O)c1c(NC(=O)CN2CCCc3ccccc32)sc(C(C)=O)c1C | -0.6 | 23.0* | -5.1 | 4.3 | 0.6 | 2.3 | 2.3
COc1ccc(C(=O)C2CCCN(Cc3c(F)ccc(F)c3F)C2)c(OC)c1 (stereo not given) | 0.2 | 4.3 | 8.0 | -1.5 | 3.6 | x | x
COCC(=O)Nc1nc2ccccc2s1 | 1.6 | -1.5 | -10.2 | 4.9 | 4.1 | x | x
C=CCN1C(=O)C2(NNc3ccccc3O2)c2ccccc21 (stereo not given) | 2.3 | 9.8* | -4.8 | 2.1 | 2.3 | 10.2* | 4.6
O=C(COC(=O)/C=C/c1ccccc1Cl)NCCNC(=O)COC(=O)/C=C/c1ccccc1Cl | 2.3 | 12.2* | 2.3 | 3.5 | -1.6 | 1.4 | 3.5
COc1ccc(OC)c(S(=O)(=O)N2CCCCC2C(=O)N2CCN(c3ccccc3F)CC2)c1 (stereo not given) | x | x | x | x | -1.3 | x | x
COc1ccccc1C(=O)Nc1nc2ccc(S(C)(=O)=O)cc2s1 | -1.1 | 14.4* | -13.6 | 3.9 | -1.9 | -0.9 | 3.6
Cc1cc(C(C)(C)C)cc(C)c1Cn1c2[n+](c3ccc(C(F)(F)F)cc31)CCCCC2 | 7.8 | 16.7* | 11.2 | 2.5 | 1.6 | 15.0* | 7.2
CCN(CC)S(=O)(=O)c1ccc(C)c(NC(=O)COc2ccc(Cl)cc2Br)c1 | 3.4 | 9.7* | 0.9 | -16.6 | -1.3 | 28.9* | 39.9*
O=C1[C@H](c2ccccc2)[C@@H](c2ccncc2)N1c1ccncc1 | x | x | x | x | -0.3 | x | x
COc1ccc(N2C(=S)N=C(Nc3cccc(C)c3)C23CCCCC3)cc1 | 1.2 | 23.7* | 0.1 | 5.0 | -3.1 | 9.6* | 7.6
CCOC(=O)c1c(Nc2ccccc2)sc(/C=C2\C=Nc3ccccc32)c1O | 22.4 | 14.9* | 13.9 | 3.8 | x | 3.8 | 5.0
O=C1NC2(NN1c1ccccc1)C1CC3CC(C1)CC2C3 (stereo not given) | -3.5 | 18.0* | -1.2 | 15.1 | -2.7 | 2.5 | 5.3
CC(=O)c1nn(-c2cccc(Br)c2)cc1C(=O)c1ccc(C)cc1 | 2.2 | 35.0* | -3.2 | 0.8 | -0.9 | 5.6 | 6.4
COc1ccc(-c2nn(-c3ccccc3)cc2C(=O)Nc2ccc(C(=O)O)cc2)cc1OC | -0.9 | -0.5 | 0.8 | 20.8 | 2.6 | x | x
N#Cc1ccc(-c2ccccc2)nc1SCC(=O)c1cccc(Cl)c1 | 2.0 | 0.9 | -3.0 | -4.1 | -2.6 | x | x
CCOC(=O)N/N=C\c1ccc(OC/C=C/c2ccccc2)cc1 | -0.1 | 11.1* | 0.4 | 1.9 | -1.2 | -0.1 | 5.0
Cc1ccc(C)c(OCCC(=O)OCC(=O)NC(=O)NC2CCCC2)c1 | 0.4 | 13.9* | -0.6 | 7.6 | -3.9 | 3.1 | 8.0
Cc1cccc(C)c1OCc1nc2ccccc2c(=O)n1/N=C/c1c[nH]c2ccccc12 | 1.8 | 2.5 | 35.4 | 8.9 | -3.0 | x | x
CC(C)(C)c1ccc(-n2nc(C(N)=O)c(O)cc2=O)cc1 | 0.0 | 1.8 | -4.5 | -7.6 | 2.4 | x | x
C=CCn1c(SCC(=O)Nc2ccc(OC)cc2)nc2ccccc2c1=O | 1.0 | 14.9* | 4.0 | 1.6 | -2.9 | -1.5 | 1.2
Cc1ccc(OCC(=O)Nc2sc3c(c2C#N)CCC3)cc1 | 1.0 | 11.4* | -2.5 | 2.6 | 2.9 | 0.9 | 2.6
Cc1cc(Cl)ccc1NC(=O)CCC(=O)N/N=C/c1cc([N+](=O)[O-])ccc1O | 17.1 | -1.6 | -11.0 | 4.5 | 0.3 | x | x
C[C@@H]1C=CCCO[C@]12C(=O)N(CC1CC1)c1ccccc12 | x | x | x | x | -1.2 | x | x
O=C(Nc1cc(-c2nc3ccccc3s2)ccc1Cl)c1ccc2c(c1)OCO2 | 1.6 | 24.2* | 2.2 | 6.2 | 3.0 | 20.7* | 1.9
SMILES | MPTP block | MC4R ag barr | ATG4B inh | MC4R antag cAMP | SMARCA2 activ | MC4R barr ag | MOR-DOR barr ag
Cc1c(Cl)c([N+](=O)[O-])nn1CCCC(=O)Nc1c(Cl)cccc1Cl | 1.0 | -0.2 | 19.9 | 11.6 | 0.9 | x | x
COc1cc(OC)cc(C(=O)Nc2ccc(NC(=O)c3ccco3)c(Cl)c2)c1 | 0.6 | 3.8 | 8.1 | 0.8 | -1.0 | x | x
CCOc1cccc(C=NNC(=O)C(=O)Nc2cccc(C(F)(F)F)c2)c1O | x | x | x | x | -6.4 | x | x
CC(=O)C1(C(=O)NCc2ccccc2)CC(c2ccccc2C(F)(F)F)=NO1 (stereo not given) | x | x | x | x | 1.9 | x | x
C=CCN1C(=O)C(CC(=O)Nc2ccc(OCCC)cc2)N(CCCN2CCN(Cc3ccccc3)CC2)C1=S (stereo not given) | 14.4 | 22.0* | -12.1 | 7.9 | -3.8 | 9.4* | 21.7*
C=C(C)C1CC=C(C)/C(=N/NC(=O)COc2ccc(C)cc2)C1 (stereo not given) | 3.8 | 0.8 | 7.4 | 16.6 | 0.9 | x | x
O=C(Nc1ccc(F)cc1F)c1csc(-c2ccncc2)n1 | -2.4 | 1.6 | -1.2 | 20.1 | 0.1 | x | x
COc1cc(OC)cc(C(=O)NC(=S)Nc2ccc(NC(=O)c3ccco3)cc2)c1 | -0.3 | 12.1* | 0.7 | 0.9 | -3.9 | 3.0 | 5.4
Cc1ccc(C)c(C(=O)COC(=O)c2n[nH]c3ccccc23)c1 | -1.0 | 16.4* | -3.6 | -13.9 | 2.3 | 16.1* | 8.5
O=C(NC1CCCC1)[C@@H]1CCCN1C(=O)[C@@H](NS(=O)(=O)c1ccc(F)cc1F)c1ccccc1 | x | x | x | x | -3.8 | x | x
COc1cc2c(-c3ccccc3O)nc3c(c(C)nn3-c3ccccc3)c2cc1OC | 5.1 | 11.4* | -3.7 | 4.2 | -0.7 | 2.6 | 19.8*
COc1ccc(CCNC(=S)Nc2ccc(C(C)C)cc2)cc1 | 37.3 | 0.0 | -4.8 | 16.5 | -2.2 | x | x
COc1ccc(-c2cc(NC=O)c3ncc(-c4cnn(C)c4)n3c2)cc1 | -0.7 | 14.5* | x | -1.8 | -1.8 | 9.6* | 1.2
CCN(CC)c1nc(OCCNC(=O)Nc2ccccc2)nc(N(CC)CC)n1 | 3.6 | 13.0* | 32.8 | -0.5 | -2.4 | 2.5 | 7.5
C=CCN=C1NC(c2ccccc2C(F)(F)F)C(C(=O)OC)=C(C)N1Cc1cccc(C(F)(F)F)c1 (stereo not given) | x | x | x | x | -1.2 | x | x
CC(=O)c1ccc(OCc2cc(C(=O)NCCc3ccc(Cl)cc3)no2)cc1 | -1.3 | 14.5* | 30.9 | 19.9 | 2.6 | -1.5 | 5.2
Cc1ccc(NC(=O)c2cc(-c3ccccc3)nn2-c2ccccc2)cc1 | 1.7 | 0.4 | 0.1 | 18.6 | -2.6 | x | x
C=CCN1C(=O)[C@@H](CC(=O)NCC2CCCCC2)[C@]2(C(=O)OCC)CCCCC/C=C/12 | x | x | x | x | -2.8 | x | x
Clc1cccc(-c2cc3nc(NCCOc4ccccc4)ccn3n2)c1 | 3.1 | 10.6* | x | 1.7 | -2.5 | 1.7 | 3.9
